This passage reports IC50, inhibition and Ki results from ChEMBL document CHEMBL4602658, “Stilbenes with Potent Protein Tyrosine Phosphatase-1B Inhibitory Activity from the Roots of Polygonum multiflorum” (J Nat Prod, 2020).

For assay [1], the target named is T1, Tyrosine-protein phosphatase non-receptor type 1 (Homo sapiens, UniProt P18031).
T1 sequence (P18031 whole entry): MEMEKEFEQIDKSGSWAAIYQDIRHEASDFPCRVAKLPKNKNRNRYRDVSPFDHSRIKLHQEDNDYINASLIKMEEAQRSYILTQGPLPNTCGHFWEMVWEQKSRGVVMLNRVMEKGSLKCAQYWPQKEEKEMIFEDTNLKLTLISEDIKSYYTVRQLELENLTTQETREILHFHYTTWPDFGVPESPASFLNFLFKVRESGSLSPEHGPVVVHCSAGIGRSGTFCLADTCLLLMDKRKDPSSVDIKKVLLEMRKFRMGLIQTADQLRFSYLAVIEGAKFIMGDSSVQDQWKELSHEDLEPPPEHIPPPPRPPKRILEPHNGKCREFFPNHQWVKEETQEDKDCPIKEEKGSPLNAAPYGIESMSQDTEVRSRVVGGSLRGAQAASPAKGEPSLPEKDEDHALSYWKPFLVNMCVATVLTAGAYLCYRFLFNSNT
The assay can be described thus: Inhibition of PTP1B (unknown origin) assessed as decrease in p-nitrophenolate formation using pNPP as substrate incubated for 15 mins by spectrophotometric method.

Assay [2] in a line: Antioxidant activity assessed as DPPH radical scavenging activity. Type of assay: functional.
Assay [3] addresses T2, Tyrosine-protein phosphatase non-receptor type 1 (Homo sapiens) (UniProt P18031).
T2 sequence (whole entry): T1 sequence (P18031 whole entry)
The experiment in a line: Noncompetitive inhibition of PTP1B (unknown origin) assessed as decrease in p-nitrophenolate formation using pNPP as substrate by Lineweaver-Burk plot analysis. A digest of the protocol: (§1)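 Kinetic analysis of human recombinant PTP1B with p-NPP substrate, run at several inhibitor levels. Ki was obtained from Dixon plots, and the inhibition mode from Lineweaver–Burk plots.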

Assay [4] addresses T1, Tyrosine-protein phosphatase non-receptor type 1. The experiment in a line: Inhibition of PTP1B (unknown origin) assessed as decrease in p-nitrophenolate formation using pNPP as substrate by Dixon plot analysis. The essentials: as §1

Activity calls are given as the source filed them. The calls are words filed in the database; no cut-off is given here. Where only a bound is given, the exact number is not on record here.

As usually defined, the IC50 is the concentration at which inhibition is half-maximal. The term Ki denotes the equilibrium dissociation constant of an inhibitor or competing ligand from its target.

`CC(=O)O[C@@H]1[C@@H](O)[C@H](Oc2c(O)cc(O)cc2/C=C/c2ccc(O)cc2)O[C@H](CO)[C@H]1O`: the IC50 in assay [1] turned out to be 37.6 µM.

In the case of `OC[C@H]1O[C@@H](Oc2c(O)cc(O)cc2[C@H]2c3c(cc(O)c(O[C@@H]4O[C@H](CO)[C@@H](O)[C@H](O)[C@H]4O)c3/C=C/c3ccc(O)cc3)O[C@@H]2c2ccc(O)cc2)[C@H](O)[C@@H](O)[C@@H]1O`, in assay [1], the IC50 is greater than 50 µM.

For the compound `OC[C@H]1O[C@@H](Oc2c(O)cc(O)cc2/C=C/c2ccc3c(c2)[C@H](c2cc(O)cc(O)c2O[C@@H]2O[C@H](CO)[C@@H](O)[C@H](O)[C@H]2O)[C@@H](c2ccc(O)cc2)O3)[C@H](O)[C@@H](O)[C@@H]1O`, the IC50 in assay [1] was determined as 32.2 µM.

Consider `Oc1ccc(/C=C/c2cc(O)cc(O)c2O[C@@H]2OC[C@@H](O)[C@H](O)[C@H]2O)cc1`, for which the IC50 in assay [1] was greater than 50 µM.

Consider `OC[C@H]1O[C@@H](Oc2c(O)cc(O)cc2/C=C/c2ccc(O)cc2)[C@H](O)[C@@H](O)[C@@H]1O`, for which the IC50 in assay [2] is 40000 µM; in assay [1], greater than 50 µM.

For the compound `O=C(O[C@H]1[C@H](Oc2c(O)cc(O)cc2/C=C/c2ccc(O)cc2)O[C@H](CO)[C@@H](O)[C@@H]1O)c1cc(O)c(O)c(O)c1`, in assay [1], the IC50 was greater than 50 µM.

With `C[C@@H]1O[C@@H](Oc2c(O)cc(O)cc2/C=C/c2ccc(O)cc2)[C@H](O)[C@H](O)[C@H]1O`, the IC50 in assay [1] is greater than 50 µM.

As to `Oc1ccc(/C=C/c2cc(O)cc(O)c2)cc1` [RESVERATROL], the IC50 in assay [1] is greater than 50 µM.

For the compound `O=C(O)c1cc(O)cc(O)c1C(=O)Cc1ccc(O)cc1`, in assay [1], the IC50 is greater than 50 µM.

As to `Oc1ccc(/C=C/c2cc(O)cc(O)c2O)cc1`, the values for the IC50 in assay [2] and in assay [1] were 400 µM and 12.1 µM, respectively.

`OC[C@H]1O[C@@H](Oc2c(O)cc(O)cc2/C=C/c2ccc3c(c2)[C@@H](c2cc(O)cc(O)c2O[C@@H]2O[C@H](CO)[C@@H](O)[C@H](O)[C@H]2O)[C@H](c2ccc(O)cc2)O3)[C@H](O)[C@@H](O)[C@@H]1O`: in assay [1], the IC50 was found to be 34.9 µM.

Turning to `COc1cc([C@@H]2CC(=O)Oc3cc(O)c(O[C@@H]4O[C@H](CO)[C@@H](O)[C@H](O)[C@H]4O)c(/C=C/c4ccc(O)cc4)c32)ccc1O`, in assay [1], the IC50 is greater than 50 µM.

In the case of `COc1cc(/C=C/C(=O)O[C@H]2[C@H](Oc3c(O)cc(O)cc3/C=C/c3ccc(O)cc3)O[C@H](CO)[C@@H](O)[C@@H]2O)ccc1O`, in assay [1], the IC50 is greater than 50 µM.

Consider `Oc1ccc([C@H]2Oc3ccc(/C=C/c4cc(O)cc(O)c4O)cc3[C@@H]2c2cc(O)cc(O)c2O)cc1`, for which, in assay [1], the IC50 was found to be 2.1 µM. Further, the inhibition result in assay [3] is “Active”. Further, the Ki in assay [4] was 1.02 µM.

`O=COC[C@H]1O[C@@H](Oc2c(O)cc(O)cc2/C=C/c2ccc(O)cc2)[C@H](O)[C@@H](O)[C@@H]1O`: the IC50 in assay [1] was greater than 50 µM.

Take `Oc1ccc([C@@H]2Oc3ccc(/C=C/c4cc(O)cc(O)c4O)cc3[C@H]2c2cc(O)cc(O)c2O)cc1`: in assay [1], the 50% inhibitory concentration (IC50) is 1.9 µM. Moreover, the inhibition result in assay [3] is “Active”. For the same compound, the Ki in assay [4] is 0.92 µM.

Regarding `COc1cc(/C=C/C(=O)O[C@@H]2[C@@H](O)[C@H](Oc3c(O)cc(O)cc3/C=C/c3ccc(O)cc3)O[C@H](CO)[C@H]2O)ccc1O`, in assay [1], the IC50 was 27.4 µM.

In the case of `OC[C@H]1O[C@@H](OC[C@H]2O[C@@H](Oc3c(O)cc(O)cc3/C=C/c3ccc(O)cc3)[C@H](O)[C@@H](O)[C@@H]2O)[C@H](O)[C@@H](O)[C@@H]1O`, the IC50 in assay [1] is greater than 50 µM.

As for `CC(=O)OC[C@H]1O[C@@H](Oc2c(O)cc(O)cc2/C=C/c2ccc(O)cc2)[C@H](O)[C@@H](O)[C@@H]1O`, the IC50 in assay [1] is greater than 50 µM.
